# Experimental data published in ChEMBL document CHEMBL4024711, “Design, synthesis and biological evaluation of novel nitric oxide-donating protoberberine derivatives as antitumor agents” (Eur J Med Chem, 2017).
# Activity calls are given as the source filed them. The calls are words filed in the database; no cut-off is given here.
# Experiments:
# HepG2 [1] = assay: Cytotoxicity against human HepG2 cells after 72 hrs by MTT assay; type: functional, cell-based; conditions: HepG2, 72 h
# Method in brief: (§1)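 MTT assay. Cells were plated and grown 24 h at 37 °C, 5% CO2, then exposed to compound in medium with 0.1% DMSO for 72 h. MTT (5 mg/mL in PBS) was added for 4 h and absorbance read at 490 nm. IC50 was taken from dose-response curves; at least three independent experiments.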
# [2] = Induction of NO release assessed as nitrite formation in PBS at 100 uM up to 300 mins by Griess assay
# Method in brief: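 Compound at 100 μM was incubated at 37 °C in PBS, pH 7.4, containing 2% DMSO and 5.0 mM L-cysteine, in acellular or HepG2 cell lysates, and sampled over time. Samples were mixed with Griess reagent at 37 °C for 15 min and read at 540 nm. Nitrite was quantified against a sodium nitrite standard curve, in triplicate.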
# HepG2 [3] = assay: Cytotoxicity against human HepG2 cells at 2 uM after 72 hrs by MTT assay; type: functional, cell-based
# Method in brief: (§2)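 HepG2 cells were pretreated for 2 h with graded concentrations of carboxy-PTIO (an NO scavenger), or left unpretreated. They were then exposed to 2 μM compound for 72 h, and growth was assessed by MTT. Mean ± SD, n=3.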
# HepG2 [4] = assay: Cytotoxicity against human HepG2 cells at 2 uM after 72 hrs in presence of NO scavenger PTIO by MTT assay; type: functional, cell-based; method in brief: as §2
# SMMC-7721 = assay: Cytotoxicity against human SMMC7721 cells after 72 hrs by MTT assay; type: functional, cell-based; conditions: SMMC-7721, 72 h; method in brief: as §1
# HCT-116 = assay: Cytotoxicity against human HCT116 cells after 72 hrs by MTT assay; type: functional, cell-based; conditions: HCT-116, 72 h; method in brief: as §1
# HL-60 = assay: Cytotoxicity against human HL60 cells after 72 hrs by MTT assay; type: functional, cell-based; conditions: HL-60, 72 h; method in brief: as §1
# HepG2 [5] = assay: Cell cycle arrest in human HepG2 cells assessed as accumulation at G1 phase at 0.5 uM after 72 hrs by propidium iodide staining based flow cytometric method (reference value: 56.77%); type: functional
# Method in brief: (§3)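 HepG2 cells were seeded and grown 24 h at 37 °C, 5% CO2. They were then exposed to 0, 0.5, 1 or 2 μM for 72 h, fixed in 70% ethanol at 4 °C for 12 h, and stained with RNase A plus propidium iodide for 30 min. DNA content was measured by flow cytometry to give the cell-cycle phase distribution.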
# HepG2 [6] = assay: Cell cycle arrest in human HepG2 cells assessed as accumulation at G1 phase at 1 uM after 72 hrs by propidium iodide staining based flow cytometric method (reference value: 56.77%); type: functional; method in brief: as §3
# HepG2 [7] = assay: Cell cycle arrest in human HepG2 cells assessed as accumulation at G2 phase at 1 uM after 72 hrs by propidium iodide staining based flow cytometric method (reference value: 17.45%); type: functional; method in brief: as §3
# HepG2 [8] = assay: Cell cycle arrest in human HepG2 cells assessed as accumulation at G1 phase at 2 uM after 72 hrs by propidium iodide staining based flow cytometric method (reference value: 56.77%); type: functional; method in brief: as §3
# HepG2 [9] = assay: Cell cycle arrest in human HepG2 cells assessed as accumulation at G2 phase at 2 uM after 72 hrs by propidium iodide staining based flow cytometric method (reference value: 17.45%); type: functional; method in brief: as §3
# HepG2 [10] = assay: Cell cycle arrest in human HepG2 cells assessed as accumulation at S phase at 2 uM after 72 hrs by propidium iodide staining based flow cytometric method (reference value: 25.78%); type: functional; method in brief: as §3
# HepG2 [11] = assay: Induction of apoptosis in human HepG2 cells after 72 hrs by Annexin V-APC/7-AAD staining based flow cytometric method; type: functional, cell-based
# HepG2 [12] = assay: Induction of apoptosis in human HepG2 cells assessed as live cells at 0.5 uM after 72 hrs by Annexin V-APC/7-AAD staining based flow cytometric method (reference value: 94.99%); type: functional
# HepG2 [13] = assay: Induction of apoptosis in human HepG2 cells assessed as early apoptotic cells at 0.5 uM after 72 hrs by Annexin V-APC/7-AAD staining based flow cytometric method (reference value: 2.06%); type: functional
# HepG2 [14] = assay: Induction of apoptosis in human HepG2 cells assessed as necrotic cells at 0.5 uM after 72 hrs by Annexin V-APC/7-AAD staining based flow cytometric method (reference value: 2.44%); type: functional
# HepG2 [15] = assay: Induction of apoptosis in human HepG2 cells assessed as live cells at 1 uM after 72 hrs by Annexin V-APC/7-AAD staining based flow cytometric method (reference value: 94.99%); type: functional
# HepG2 [16] = assay: Induction of apoptosis in human HepG2 cells assessed as early apoptotic cells at 1 uM after 72 hrs by Annexin V-APC/7-AAD staining based flow cytometric method (reference value: 2.06%); type: functional
# HepG2 [17] = assay: Induction of apoptosis in human HepG2 cells assessed as late apoptotic cells at 1 uM after 72 hrs by Annexin V-APC/7-AAD staining based flow cytometric method (reference value: 0.51%); type: functional
# HepG2 [18] = assay: Induction of apoptosis in human HepG2 cells assessed as live cells at 2 uM after 72 hrs by Annexin V-APC/7-AAD staining based flow cytometric method (reference value: 94.99%); type: functional
# HepG2 [19] = assay: Induction of apoptosis in human HepG2 cells assessed as early apoptotic cells at 2 uM after 72 hrs by Annexin V-APC/7-AAD staining based flow cytometric method (reference value: 2.06%); type: functional
# HepG2 [20] = assay: Induction of apoptosis in human HepG2 cells assessed as late apoptotic cells at 2 uM after 72 hrs by Annexin V-APC/7-AAD staining based flow cytometric method (reference value: 0.51%); type: functional
# HepG2 [21] = assay: Induction of apoptosis in human HepG2 cells assessed as necrotic cells at 2 uM after 72 hrs by Annexin V-APC/7-AAD staining based flow cytometric method (reference value: 2.44%); type: functional
# HepG2 [22] = assay: Disruption of mitochondrial membrane potential in human HepG2 cells assessed as intact mitochondrial membrane at 0.5 uM after 72 hrs by JC1 staining based flow cytometric method (reference value: 96.94%); type: functional
# Method in brief: (§4)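 HepG2 cells were exposed to 0, 0.5, 1 or 2 μM for 72 h, washed in PBS, and resuspended in JC-1 incubation buffer at 37 °C for 15 min. The fractions of cells with healthy or collapsed mitochondrial membrane potential were determined by flow cytometry.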
# HepG2 [23] = assay: Disruption of mitochondrial membrane potential in human HepG2 cells assessed as collapse of the mitochondrial membrane potential at 2 uM after 72 hrs by JC1 staining based flow cytometric method (reference value: 3.05%); type: functional; method in brief: as §4
# H22 [24] = assay: Antitumor activity against […] H22 cells xenografted in ICR mouse assessed as tumor weight at 30 mg/kg, iv administered once daily for 21 days measured post last dose (reference value: 4.38 +/- 0.16 g); type: functional
# H22 [25] = assay: Antitumor activity against […] H22 cells xenografted in ICR mouse assessed as tumor weight at 15 mg/kg, iv administered once daily for 21 days measured post last dose (reference value: 4.38 +/- 0.16 g); type: functional
# Mus musculus = assay: Toxicity in ICR mouse xenografted with […] cells assessed as body weight at 15 mg/kg, iv administered once daily for 21 days measured post last dose (reference value: 26 +/- 0.6 g); type: organism-based; conditions: in vivo, 504 h
structure (smiles),measurement,setting,value
COc1cc2c(cc1OC)-c1c(Br)c3ccc(OC)c(OCCCCCCCCO[N+](=O)[O-])c3c[n+]1CC2.[Br-],IC50,HepG2 [1],1.36 µM
same,Activity,[2],Active
same,Activity,HepG2 [3],Active
same,Activity,HepG2 [4],inactive
same,IC50,SMMC-7721,1.21 µM
same,IC50,HCT-116,2.29 µM
same,IC50,HL-60,1.26 µM
same,Activity,HepG2 [5],51.14%
same,Activity,HepG2 [6],47.33%
same,Activity,HepG2 [7],29.57%
same,Activity,HepG2 [8],34.32%
same,Activity,HepG2 [9],41.45%
same,Activity,HepG2 [10],24.23%
same,Activity,HepG2 [11],Dose-dependent effect
same,Activity,HepG2 [12],85.1%
same,Activity,HepG2 [13],11.02%
same,Activity,HepG2 [14],1.49%
same,Activity,HepG2 [15],63.61%
same,Activity,HepG2 [16],22.97%
same,Activity,HepG2 [17],9.11%
same,Activity,HepG2 [18],44.44%
same,Activity,HepG2 [19],41.13%
same,Activity,HepG2 [20],10.01%
same,Activity,HepG2 [21],4.43%
same,Activity,HepG2 [22],87.9%
same,Activity,HepG2 [23],40.5%
same,Activity,H22 [24],1.64 g
same,Activity,H22 [25],2.37 g
same,Activity,Mus musculus,25.4 g
